Reference: ChEMBL document CHEMBL2010675, “Discovery of GS-9451: an acid inhibitor of the hepatitis C virus NS3/4A protease” (Bioorg Med Chem Lett, 2012)
Values after ≈ are worked out from the molar mass of the structure shown.

What was measured:
[1] = tested on: Hepatitis C virus; assay: Inhibition of Hepatitis C virus genotype 1b NS3/4A protease; parameters: species or system Hepatitis C virus subtype 1b
[2] = Volume of distribution at steady state in dog at 1 mg/kg, iv and 4 mg/kg, po; type: ADME, organism-based, Canis lupus familiaris; conditions: in vivo, read-out: Vdss
Procedure, shortened: (§1)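 Dosed at 1.0 mg/kg iv and 4.0 mg/kg po; plasma drug levels followed to derive iv t1/2, oral AUC, clearance, Vdss and oral bioavailability (F).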

[3] = Thermodynamic solubility of the compound at pH 7.3; type: physicochemical; conditions: buffer, read-out: Therm_solubility
[4] = tested on: Canis familiaris; assay: AUC in dog at 4 mg/kg, po; type: ADME, organism-based, Canis lupus familiaris, Plasma; parameters: dose 4 mg/kg, route oral; conditions: in vivo; procedure, shortened: as §1
[5] = Clearance in dog at 1 mg/kg, iv and 4 mg/kg, po; type: ADME, organism-based, Canis lupus familiaris; conditions: in vivo; procedure, shortened: as §1
[6] = Permeability from apical to basolateral side in human Caco2 cells; type: ADME, cell-based; conditions: Caco-2, read-out: permeability
[7] = tested on: Hepatitis C virus; assay: Antiviral activity against Hepatitis C virus genotype 1b infected in human Huh cells by luciferase reporter gene based replicon assay; type: functional, organism-based, Hepacivirus hominis
Procedure, shortened: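 EC50 from a cell-based assay in Huh-luc cells carrying a subgenomic HCV genotype 1b replicon, with luciferase reporter read-out.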

[8] = Half life in dog at 1 mg/kg, iv; type: ADME, organism-based, Canis lupus familiaris; parameters: dose 1 mg/kg, route intravenous; conditions: in vivo; procedure, shortened: as §1
[9] = Thermodynamic solubility of the compound at pH 2.2; type: physicochemical; conditions: buffer, read-out: Therm_solubility
[10] = Oral bioavailability in dog at 4 mg/kg; type: ADME, organism-based, Canis lupus familiaris; conditions: in vivo; procedure, shortened: as §1
[11] = Permeability from basolateral to apical side in human Caco2 cells; type: ADME, cell-based; conditions: Caco-2, read-out: permeability
[12] = Fraction unbound in dog plasma; type: ADME, cell-free, Canis lupus familiaris
[13] = tested on: Rattus norvegicus; assay: AUC in rat at 4 mg/kg, po; type: ADME, organism-based, Plasma; parameters: dose 4 mg/kg, route oral; conditions: in vivo
[14] = Fraction unbound in cynomolgus monkey plasma; type: ADME, cell-free, Macaca fascicularis
[15] = Cmax in cynomolgus monkey at 4 mg/kg, po; type: ADME, organism-based, Macaca fascicularis; parameters: dose 4 mg/kg, route oral; conditions: in vivo
[16] = Oral bioavailability in cynomolgus monkey at 4 mg/kg; type: ADME, organism-based, Macaca fascicularis; conditions: in vivo; procedure, shortened: as §1
[17] = Selectivity for hepatitis C virus NS3/4A protease over human proteinase 3
[18] = Half life in dog microsomes; type: ADME, Canis lupus familiaris, Microsome
[19] = Volume of distribution at steady state in rat at 1 mg/kg, iv and 4 mg/kg, po; type: ADME, organism-based; conditions: in vivo, read-out: Vdss
[20] = Drug excretion in rat bile at 1 mg/kg, iv; type: ADME, organism-based; parameters: dose 1 mg/kg, route intravenous; conditions: read-out: Drug excretion
Procedure, shortened: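 Bile-duct cannulated rats given drug intravenously; bile collected and the fraction of total dose recovered as parent compound and as glucuronide conjugates measured.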

[21] = Selectivity for hepatitis C virus NS3/4A protease over human leukocyte elastase
[22] = Selectivity for hepatitis C virus NS3/4A protease over human cathepsin D
[23] = Volume of distribution at steady state in cynomolgus monkey at 1 mg/kg, iv and 4 mg/kg, po; type: ADME, organism-based, Macaca fascicularis; conditions: in vivo, read-out: Vdss; procedure, shortened: as §1
[24] = Clearance in cynomolgus monkey at 1 mg/kg, iv and 4 mg/kg, po; type: ADME, organism-based, Macaca fascicularis; conditions: in vivo; procedure, shortened: as §1
[25] = Cmax in dog at 4 mg/kg, po; type: ADME, organism-based, Canis lupus familiaris; parameters: dose 4 mg/kg, route oral; conditions: in vivo
[26] = Half life in cynomolgus monkey at 1 mg/kg, iv; type: ADME, organism-based, Macaca fascicularis; parameters: dose 1 mg/kg, route intravenous; conditions: in vivo; procedure, shortened: as §1
[27] = Half life in rat at 1 mg/kg, iv; type: ADME, organism-based; parameters: dose 1 mg/kg, route intravenous; conditions: in vivo
[28] = tested on: Hepatitis C virus; assay: Antiviral activity against Hepatitis C virus genotype 1a infected in human assessed as log decrease in viral RNA level at 400 mg, po for 3 days; type: functional, Hepacivirus hominis, subtype 1a
[29] = target: Multidrug resistance-associated protein 1 (Homo sapiens, UniProt P33527); assay: Inhibition of MRP1
Sequence of Multidrug resistance-associated protein 1 (P33527 whole entry): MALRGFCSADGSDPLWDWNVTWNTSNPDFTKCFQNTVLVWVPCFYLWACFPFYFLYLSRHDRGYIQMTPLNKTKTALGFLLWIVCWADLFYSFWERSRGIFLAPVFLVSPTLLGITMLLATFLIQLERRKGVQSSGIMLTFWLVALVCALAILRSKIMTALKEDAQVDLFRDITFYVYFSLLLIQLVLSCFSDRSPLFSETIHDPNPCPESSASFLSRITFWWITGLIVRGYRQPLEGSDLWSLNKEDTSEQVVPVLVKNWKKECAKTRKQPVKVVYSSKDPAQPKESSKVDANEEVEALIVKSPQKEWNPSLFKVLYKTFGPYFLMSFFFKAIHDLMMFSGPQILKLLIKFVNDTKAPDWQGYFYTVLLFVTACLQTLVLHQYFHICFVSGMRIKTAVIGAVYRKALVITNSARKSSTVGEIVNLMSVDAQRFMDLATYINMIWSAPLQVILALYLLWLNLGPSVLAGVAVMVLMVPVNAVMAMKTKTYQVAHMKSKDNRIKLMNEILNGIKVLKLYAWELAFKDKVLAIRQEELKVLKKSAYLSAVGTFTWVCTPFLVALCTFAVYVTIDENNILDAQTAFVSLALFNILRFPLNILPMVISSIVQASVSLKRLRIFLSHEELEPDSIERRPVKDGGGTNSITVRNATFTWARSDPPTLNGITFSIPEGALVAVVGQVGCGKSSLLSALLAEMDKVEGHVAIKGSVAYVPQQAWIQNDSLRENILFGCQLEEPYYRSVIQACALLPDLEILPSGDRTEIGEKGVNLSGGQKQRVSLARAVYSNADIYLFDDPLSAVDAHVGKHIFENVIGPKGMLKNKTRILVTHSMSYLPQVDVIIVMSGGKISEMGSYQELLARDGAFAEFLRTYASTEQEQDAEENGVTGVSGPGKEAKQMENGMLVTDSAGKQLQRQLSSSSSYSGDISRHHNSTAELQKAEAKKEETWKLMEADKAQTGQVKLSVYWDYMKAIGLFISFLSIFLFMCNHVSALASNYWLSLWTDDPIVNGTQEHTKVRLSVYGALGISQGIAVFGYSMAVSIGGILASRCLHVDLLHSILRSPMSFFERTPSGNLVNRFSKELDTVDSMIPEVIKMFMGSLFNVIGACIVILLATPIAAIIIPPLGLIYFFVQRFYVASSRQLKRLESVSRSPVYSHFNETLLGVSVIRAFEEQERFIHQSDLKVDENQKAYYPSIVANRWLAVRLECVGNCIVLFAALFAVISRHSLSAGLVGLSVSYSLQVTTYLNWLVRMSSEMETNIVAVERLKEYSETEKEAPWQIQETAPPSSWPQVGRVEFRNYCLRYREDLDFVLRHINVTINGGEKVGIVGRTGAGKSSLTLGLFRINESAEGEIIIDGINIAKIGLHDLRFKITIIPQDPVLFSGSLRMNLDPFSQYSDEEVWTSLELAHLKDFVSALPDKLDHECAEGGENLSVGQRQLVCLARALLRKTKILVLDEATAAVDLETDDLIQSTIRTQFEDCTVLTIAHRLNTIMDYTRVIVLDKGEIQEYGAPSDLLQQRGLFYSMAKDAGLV

[30] = Half life in cynomolgus monkey microsomes; type: ADME, Macaca fascicularis, Microsome
[31] = Inhibition of cytochrome P450 up to 25 uM; type: ADME
[32] = Elimination half life in human at 10 to 1000 mg; conditions: in vivo, read-out: beta t1/2 (converted)
[33] = Oral bioavailability in rat at 4 mg/kg; type: ADME, organism-based; conditions: in vivo
[34] = tested on: Cynomolgus monkey; assay: AUC in cynomolgus monkey at 4 mg/kg, po; type: ADME, organism-based, Macaca fascicularis, Plasma; parameters: dose 4 mg/kg, route oral; conditions: in vivo; procedure, shortened: as §1
[35] = Half life in rat microsomes; type: ADME, Microsome
[36] = Plasma concentration in human at 300 mg after 24 hrs
[37] = target: Voltage-gated inwardly rectifying potassium channel KCNH2 (Homo sapiens, UniProt Q12809); assay: Inhibition of human Erg up to 25 uM
Sequence of Voltage-gated inwardly rectifying potassium channel KCNH2 (Q12809 whole entry): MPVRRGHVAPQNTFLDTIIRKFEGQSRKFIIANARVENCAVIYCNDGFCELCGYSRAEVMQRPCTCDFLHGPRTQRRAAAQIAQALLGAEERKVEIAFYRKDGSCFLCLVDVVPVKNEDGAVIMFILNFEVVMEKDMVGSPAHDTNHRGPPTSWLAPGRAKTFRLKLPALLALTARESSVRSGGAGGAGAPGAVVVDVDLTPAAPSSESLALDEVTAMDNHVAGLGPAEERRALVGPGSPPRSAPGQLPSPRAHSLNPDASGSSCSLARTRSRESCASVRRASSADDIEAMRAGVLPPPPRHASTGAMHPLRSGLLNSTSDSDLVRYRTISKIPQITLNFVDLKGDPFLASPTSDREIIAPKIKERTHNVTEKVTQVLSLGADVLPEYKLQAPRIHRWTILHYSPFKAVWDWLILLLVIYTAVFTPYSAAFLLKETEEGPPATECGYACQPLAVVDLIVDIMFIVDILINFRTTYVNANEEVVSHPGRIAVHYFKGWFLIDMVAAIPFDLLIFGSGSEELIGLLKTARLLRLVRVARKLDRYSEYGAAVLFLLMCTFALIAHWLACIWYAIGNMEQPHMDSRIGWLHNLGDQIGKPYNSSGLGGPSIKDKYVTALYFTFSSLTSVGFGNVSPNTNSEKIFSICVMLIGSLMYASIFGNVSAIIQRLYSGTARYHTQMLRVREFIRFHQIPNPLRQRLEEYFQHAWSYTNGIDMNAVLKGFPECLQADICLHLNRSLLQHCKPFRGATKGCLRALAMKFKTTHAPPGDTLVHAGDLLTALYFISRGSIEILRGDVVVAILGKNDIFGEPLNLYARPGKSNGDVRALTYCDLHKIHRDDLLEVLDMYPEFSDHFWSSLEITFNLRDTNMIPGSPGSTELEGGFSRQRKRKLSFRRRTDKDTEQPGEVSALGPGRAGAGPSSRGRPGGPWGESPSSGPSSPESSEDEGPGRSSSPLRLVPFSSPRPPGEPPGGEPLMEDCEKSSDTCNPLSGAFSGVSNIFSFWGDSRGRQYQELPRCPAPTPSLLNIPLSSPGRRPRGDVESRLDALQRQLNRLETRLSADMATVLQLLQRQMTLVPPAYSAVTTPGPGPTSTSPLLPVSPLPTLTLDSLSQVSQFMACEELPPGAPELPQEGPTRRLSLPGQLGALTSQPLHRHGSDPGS

[38] = target: ATP-binding cassette sub-family C member 2 (Homo sapiens, UniProt Q92887); assay: Inhibition of MRP2
Sequence of ATP-binding cassette sub-family C member 2 (Q92887 whole entry): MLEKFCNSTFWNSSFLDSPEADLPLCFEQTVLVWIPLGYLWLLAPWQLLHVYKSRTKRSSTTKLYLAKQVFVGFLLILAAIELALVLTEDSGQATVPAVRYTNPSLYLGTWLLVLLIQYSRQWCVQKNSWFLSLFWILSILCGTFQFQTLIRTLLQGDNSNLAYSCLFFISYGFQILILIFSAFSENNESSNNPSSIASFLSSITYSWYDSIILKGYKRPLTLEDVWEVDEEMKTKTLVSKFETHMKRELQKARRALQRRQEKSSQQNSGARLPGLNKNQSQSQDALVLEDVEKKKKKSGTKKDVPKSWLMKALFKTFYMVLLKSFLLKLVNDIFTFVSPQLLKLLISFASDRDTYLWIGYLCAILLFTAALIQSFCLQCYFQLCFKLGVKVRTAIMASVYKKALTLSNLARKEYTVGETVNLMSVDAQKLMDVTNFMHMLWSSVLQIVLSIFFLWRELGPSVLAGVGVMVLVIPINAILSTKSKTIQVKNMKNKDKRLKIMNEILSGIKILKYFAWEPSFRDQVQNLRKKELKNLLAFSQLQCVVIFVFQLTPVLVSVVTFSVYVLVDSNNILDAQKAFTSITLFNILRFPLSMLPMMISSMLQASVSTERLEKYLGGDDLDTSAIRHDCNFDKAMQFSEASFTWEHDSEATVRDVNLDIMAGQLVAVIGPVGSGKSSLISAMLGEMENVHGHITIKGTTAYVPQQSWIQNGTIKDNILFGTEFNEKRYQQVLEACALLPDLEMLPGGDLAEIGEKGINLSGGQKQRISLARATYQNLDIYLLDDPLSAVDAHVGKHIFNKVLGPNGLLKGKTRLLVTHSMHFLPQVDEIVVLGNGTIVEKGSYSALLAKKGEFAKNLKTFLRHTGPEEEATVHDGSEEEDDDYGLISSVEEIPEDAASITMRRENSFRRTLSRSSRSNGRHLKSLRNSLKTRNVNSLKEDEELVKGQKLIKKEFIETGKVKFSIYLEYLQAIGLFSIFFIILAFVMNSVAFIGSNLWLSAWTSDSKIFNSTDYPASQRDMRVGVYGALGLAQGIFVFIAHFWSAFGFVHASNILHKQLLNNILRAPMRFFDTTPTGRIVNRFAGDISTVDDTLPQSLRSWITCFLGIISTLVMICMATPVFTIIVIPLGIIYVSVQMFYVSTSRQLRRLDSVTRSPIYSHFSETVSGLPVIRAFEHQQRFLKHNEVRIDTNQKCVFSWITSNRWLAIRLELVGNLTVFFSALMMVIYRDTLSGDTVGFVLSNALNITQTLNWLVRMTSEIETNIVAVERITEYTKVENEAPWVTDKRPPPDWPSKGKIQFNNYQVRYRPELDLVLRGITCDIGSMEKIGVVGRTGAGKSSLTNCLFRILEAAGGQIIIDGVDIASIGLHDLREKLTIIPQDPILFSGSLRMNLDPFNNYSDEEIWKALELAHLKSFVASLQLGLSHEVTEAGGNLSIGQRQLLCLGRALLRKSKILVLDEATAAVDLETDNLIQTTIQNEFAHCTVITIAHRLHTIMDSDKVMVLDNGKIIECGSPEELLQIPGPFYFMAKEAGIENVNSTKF

[39] = Fraction unbound in human plasma; type: ADME, cell-free
[40] = Selectivity for hepatitis C virus NS3/4A protease over human cathepsin L
[41] = target: T1, Broad substrate specificity ATP-binding cassette transporter ABCG2 (Homo sapiens, UniProt Q9UNQ0); assay: Inhibition of BCRP; type: ADME
T1 sequence (Q9UNQ0 whole entry): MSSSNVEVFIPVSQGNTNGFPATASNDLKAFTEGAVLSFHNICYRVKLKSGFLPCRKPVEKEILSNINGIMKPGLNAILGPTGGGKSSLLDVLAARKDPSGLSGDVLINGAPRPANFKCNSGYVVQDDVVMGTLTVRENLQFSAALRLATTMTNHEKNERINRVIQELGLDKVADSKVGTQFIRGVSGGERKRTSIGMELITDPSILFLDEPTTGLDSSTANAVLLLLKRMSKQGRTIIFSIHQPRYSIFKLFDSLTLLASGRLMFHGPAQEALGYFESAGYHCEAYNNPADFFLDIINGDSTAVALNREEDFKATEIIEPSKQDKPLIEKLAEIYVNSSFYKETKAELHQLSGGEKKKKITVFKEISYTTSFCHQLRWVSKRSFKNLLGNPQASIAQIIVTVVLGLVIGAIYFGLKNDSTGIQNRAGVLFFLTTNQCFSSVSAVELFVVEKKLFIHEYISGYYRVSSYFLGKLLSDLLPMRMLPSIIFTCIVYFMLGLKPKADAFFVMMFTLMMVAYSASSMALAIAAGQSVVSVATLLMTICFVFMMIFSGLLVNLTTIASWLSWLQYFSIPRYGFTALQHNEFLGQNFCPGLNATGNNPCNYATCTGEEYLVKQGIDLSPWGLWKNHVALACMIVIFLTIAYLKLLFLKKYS

[42] = Fraction unbound in rat plasma; type: ADME, cell-free
[43] = Cmax in rat at 4 mg/kg, po; type: ADME, organism-based; parameters: dose 4 mg/kg, route oral; conditions: in vivo
[44] = tested on: Hepatitis C virus; assay: Antiviral activity against Hepatitis C virus genotype 1a infected in human assessed as log decrease in viral RNA level at 60 mg, po for 3 days; type: functional, Hepacivirus hominis, subtype 1a
[45] = Half life in human microsomes; type: ADME, Microsome
[46] = Clearance in rat at 1 mg/kg, iv and 4 mg/kg, po; type: ADME, organism-based; conditions: in vivo
[47] = Inhibition of p-glycoprotein
[48] = tested on: Hepatitis C virus; assay: Antiviral activity against Hepatitis C virus genotype 1a infected in human assessed as log decrease in viral RNA level at 200 mg, po for 3 days; type: functional, Hepacivirus hominis, subtype 1a

Q: What does the source list for CC[C@@H]1C[C@]1(NC(=O)[C@@H]1C[C@@H](Oc2cc(-c3csc(NC(C)C)n3)nc3c(Cl)c(OCCN4CCOCC4(C)C)ccc23)CN1C(=O)[C@@H](NC(=O)O[C@@H]1C[C@@H]2C[C@@H]2C1)C(C)(C)C)C(=O)O?
A: IC50 [1]: 4.2 nM; Vd [2]: 0.21 L/kg; solubility thermodynamic [3]: 22 µM (≈ 20.6 µg/mL); AUC [4]: 38.3 µM·h; clearance [5]: 0.5 mL/min/kg; Papp A→B [6]: 6.6 ×10⁻⁶ cm/s; EC50 [7]: 3.2 nM; half-life [8]: 5.8 h; solubility thermodynamic [9]: 1900 µM (≈ 1780 µg/mL); bioavailability [10]: 24%; Papp B→A [11]: 10 ×10⁻⁶ cm/s

Q: With CC[C@@H]1C[C@]1(NC(=O)[C@@H]1C[C@@H](Oc2cc(-c3csc(NC(C)C)n3)nc3c(Cl)c(OCCN4CC[C@@H](OC)C4)ccc23)CN1C(=O)[C@@H](NC(=O)O[C@@H]1C[C@@H]2C[C@@H]2C1)C(C)(C)C)C(=O)O as the compound, how does the IC50 [1] read?
A: 2.9 nM

Q: What about the Vd [2] of the same compound?
A: 0.66 L/kg

Q: And the solubility thermodynamic [3]?
A: 59 µM (≈ 54.5 µg/mL)

Q: And the AUC [4]?
A: 8.33 µM·h

Q: And the clearance [5]?
A: 3.67 mL/min/kg

Q: What about the Papp A→B [6] of the same compound?
A: 6.1 ×10⁻⁶ cm/s

Q: And the EC50 [7]?
A: 3.8 nM

Q: And the half-life [8]?
A: 2.1 h

Q: And the solubility thermodynamic [9]?
A: > 100 µM

Q: What about the bioavailability [10] of the same compound?
A: 45%

Q: What about the Papp B→A [11] of the same compound?
A: 30 ×10⁻⁶ cm/s

Q: What does the source list for CC[C@@H]1C[C@]1(NC(=O)[C@@H]1C[C@@H](Oc2cc(-c3csc(NC(C)C)n3)nc3c(Cl)c(OCCN4CCCCC4)ccc23)CN1C(=O)[C@@H](NC(=O)O[C@@H]1C[C@@H]2C[C@@H]2C1)C(C)(C)C)C(=O)O?
A: IC50 [1]: 25 nM; Vd [2]: 0.39 L/kg; solubility thermodynamic [3]: 80 µM (≈ 72.7 µg/mL); AUC [4]: 19.7 µM·h; clearance [5]: 2.17 mL/min/kg; Papp A→B [6]: 6.7 ×10⁻⁶ cm/s; EC50 [7]: 7.5 nM; half-life [8]: 3 h; solubility thermodynamic [9]: > 100 µM; bioavailability [10]: 32%; Papp B→A [11]: 20 ×10⁻⁶ cm/s

Q: Which results are given for CC[C@@H]1C[C@]1(NC(=O)[C@@H]1C[C@@H](Oc2cc(-c3csc(NC(C)C)n3)nc3c(Cl)c(OCCN4CCOCC4)ccc23)CN1C(=O)[C@@H](NC(=O)O[C@@H]1C[C@@H]2C[C@@H]2C1)C(C)(C)C)C(=O)O [VEDROPREVIR]?
A: fraction unbound [12]: 0.026; AUC [13]: 1.41 µM·h; fraction unbound [14]: 0.016; IC50 [1]: 3.2 nM; Vd [2]: 1.15 L/kg; Cmax [15]: 3470 nM; bioavailability [16]: 49%; Selectivity ratio [17]: > 50000; half-life [18]: > 6.58 h; solubility thermodynamic [3]: 38 µM (≈ 34.6 µg/mL); AUC [4]: 21.8 µM·h; Vd [19]: 2.3 L/kg; dose excreted [20]: 45%; Selectivity ratio [21]: > 50000; Selectivity ratio [22]: > 50000; Vd [23]: 0.76 L/kg; clearance [24]: 4.83 mL/min/kg; Cmax [25]: 3940 nM; half-life [26]: 3.9 h; half-life [27]: 0.62 h; clearance [5]: 4.33 mL/min/kg; Activity [28]: 3.6 log10IU/ml; Papp A→B [6]: 0.8 ×10⁻⁶ cm/s; IC50 [29]: 14900 nM; inhibition (INH) [29]: Dose-dependent effect; half-life [30]: 1.32 h; inhibition (INH) [31]: Not Active; half-life [32]: 12 h; bioavailability [33]: 62%; AUC [34]: 13.1 µM·h; half-life [35]: > 6.58 h; EC50 [7]: 2 nM; half-life [8]: 4.2 h; solubility thermodynamic [9]: 790 µM (≈ 719 µg/mL); concentration at 24 h [36]: 400 nM; bioavailability [10]: 142%; inhibition (INH) [37]: Not Active; IC50 [38]: 12000 nM; inhibition (INH) [38]: Dose-dependent effect; fraction unbound [39]: 0.026; Selectivity ratio [40]: > 50000; Papp B→A [11]: 8.2 ×10⁻⁶ cm/s; IC50 [41]: 1400 nM; fraction unbound [42]: 0.011; Cmax [43]: 576 nM; Activity [44]: 0.88 log10IU/ml; half-life [45]: > 6.58 h; clearance [46]: 73.3 mL/min/kg; IC50 [47]: 34000 nM; inhibition (INH) [47]: Dose-dependent effect; Activity [48]: 3.2 log10IU/ml
